In ChEMBL document CHEMBL1127381, “Synthesis and 5-lipoxygenase inhibitory activities of some novel 2-substituted 5-benzofuran hydroxamic acids” (J Med Chem, 1994):

Tests used:
[1] = biological target: T1, Polyunsaturated fatty acid 5-lipoxygenase (Mus musculus) (UniProt P48999); experiment: In vivo inhibition of 5-lipoxygenase (LTC4) in the mouse zymosan peritonitis assay at an oral dose of 30 mg/Kg; assay type: functional, organism-based
T1 sequence (whole entry): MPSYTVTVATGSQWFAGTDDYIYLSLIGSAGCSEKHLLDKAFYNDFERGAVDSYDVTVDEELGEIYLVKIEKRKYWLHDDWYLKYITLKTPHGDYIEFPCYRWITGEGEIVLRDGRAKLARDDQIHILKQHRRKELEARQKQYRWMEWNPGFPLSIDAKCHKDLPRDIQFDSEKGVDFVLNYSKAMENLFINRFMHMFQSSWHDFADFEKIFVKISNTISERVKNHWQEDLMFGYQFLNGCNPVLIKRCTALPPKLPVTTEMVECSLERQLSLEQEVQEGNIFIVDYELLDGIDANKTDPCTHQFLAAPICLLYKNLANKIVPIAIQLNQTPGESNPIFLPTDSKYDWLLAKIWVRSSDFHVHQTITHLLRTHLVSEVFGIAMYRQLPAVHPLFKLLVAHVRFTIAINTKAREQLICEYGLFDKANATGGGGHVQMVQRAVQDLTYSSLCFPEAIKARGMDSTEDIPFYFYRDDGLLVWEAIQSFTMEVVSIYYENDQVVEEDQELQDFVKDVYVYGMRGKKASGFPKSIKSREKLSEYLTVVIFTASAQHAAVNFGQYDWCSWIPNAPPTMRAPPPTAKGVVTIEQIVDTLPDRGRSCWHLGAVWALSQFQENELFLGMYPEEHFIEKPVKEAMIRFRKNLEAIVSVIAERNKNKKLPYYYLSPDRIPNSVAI
Outline: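 Male CD-1 mice (18–25 g) given compound orally in PEG 200. Zymosan-A (3 mg in 0.9% saline) injected ip 1 h later. Mice killed 15 min after zymosan; peritoneum lavaged with 10 μM indomethacin. Fluid extracted in cold 95% ethanol and dried. LTC4 measured by [3H]RIA on 1:20 dilution. Values are mean percent inhibition per animal ± SEM.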

[2] = biological target: T2, Polyunsaturated fatty acid 5-lipoxygenase (Rattus norvegicus, UniProt P12527); experiment: In vitro inhibition of 5-lipoxygenase (5-HETE) derived from the 9000xg supernatant of RBL broken cell assay; assay type: cell-based
T2 sequence (P12527 whole entry): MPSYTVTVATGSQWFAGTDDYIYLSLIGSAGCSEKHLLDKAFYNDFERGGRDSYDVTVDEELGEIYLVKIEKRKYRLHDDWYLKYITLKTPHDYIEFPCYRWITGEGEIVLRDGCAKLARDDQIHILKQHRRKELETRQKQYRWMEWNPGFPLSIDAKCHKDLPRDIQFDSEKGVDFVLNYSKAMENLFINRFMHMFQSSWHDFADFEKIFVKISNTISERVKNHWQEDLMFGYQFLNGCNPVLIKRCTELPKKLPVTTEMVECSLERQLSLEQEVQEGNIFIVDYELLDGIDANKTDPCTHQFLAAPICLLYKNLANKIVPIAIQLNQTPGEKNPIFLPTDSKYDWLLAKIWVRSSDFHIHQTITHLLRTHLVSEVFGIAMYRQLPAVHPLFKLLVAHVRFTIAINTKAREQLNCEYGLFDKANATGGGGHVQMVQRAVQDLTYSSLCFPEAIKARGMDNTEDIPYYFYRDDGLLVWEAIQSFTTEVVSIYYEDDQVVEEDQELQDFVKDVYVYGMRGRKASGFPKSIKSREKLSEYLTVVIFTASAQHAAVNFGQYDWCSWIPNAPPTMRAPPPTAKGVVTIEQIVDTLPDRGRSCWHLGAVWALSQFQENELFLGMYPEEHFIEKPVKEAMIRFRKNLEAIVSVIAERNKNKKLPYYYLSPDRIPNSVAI
Outline: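 RBL-1 cells grown in suspension, washed, suspended at 5 × 10^7 cells/mL in NaHPO4/CaCl2 buffer, homogenized at 0 °C, spun 9000g for 50 min. Supernatant preincubated with compound 5 min at 37 °C, then [14C]arachidonic acid added and incubated 20 min at 37 °C. Reaction stopped with 2 N formic acid. 5-HETE formation measured radiometrically.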

Structure (SMILES) | ED50 [1] | IC50 [2] | inhibition [1]
CC(=O)N(O)C(C)c1ccc2oc(-c3ccccc3)cc2c1 (configuration not stated) | 22.1 mg/kg | 490 nM | 
COc1cccc(OC)c1C(=O)N(O)C(C)c1ccc2oc(-c3ccccc3)cc2c1 (configuration not stated) |  | 3000 nM | 
CC(c1ccc2oc(-c3ccccc3)cc2c1)N(O)C(N)=O (configuration not stated) | 10.3 mg/kg | 410 nM | 
CCOC(=O)CCC(=O)N(O)C(C)c1ccc2oc(-c3ccccc3)cc2c1 (configuration not stated) |  | 50 nM | 
CCCCc1cc2cc(C(C)N(O)C(=O)CCCC(=O)OC)ccc2o1 (configuration not stated) |  | 50 nM | 28.6%
CC(c1ccc2oc(-c3ccccc3)cc2c1)N(O)C(=O)c1ccco1 (configuration not stated) |  | 40 nM | 32.9%
CC(=O)N(O)C(C)c1ccc(OCCc2ccccc2)cc1 (configuration not stated) |  | 410 nM | 
COC(=O)CCCC(=O)N(O)C(C)c1ccc2oc(-c3ccccc3)cc2c1 (configuration not stated) |  | 60 nM | 
CC(c1ccc2oc(-c3ccccc3)cc2c1)N(O)C(=O)c1ccccc1 (configuration not stated) |  |  | 46.2%
CC(c1ccc2oc(-c3ccccc3)cc2c1)N(O)C(=O)c1cccs1 (configuration not stated) |  | 250 nM | 29.1%
CCCCc1cc2cc(C(C)N(O)C(C)=O)ccc2o1 (configuration not stated) |  | 50 nM | 41.4%
COC(=O)CCCC(=O)N(O)C(C)c1ccc2oc(-c3cc(OC)c(OC)c(OC)c3)cc2c1 (configuration not stated) |  | 40 nM | 42.1%
COCC(=O)N(O)C(C)c1ccc2oc(-c3ccccc3)cc2c1 (configuration not stated) | 18.6 mg/kg | 160 nM | 
COc1cc(-c2cc3cc(C(C)N(O)C(N)=O)ccc3o2)cc(OC)c1OC (configuration not stated) | 17.5 mg/kg | 50 nM | 
COc1ccc2cc(-c3cc4cc(C(C)N(O)C(C)=O)ccc4o3)ccc2c1 (configuration not stated) |  | 120 nM | 25.6%
CCCCCCCCCCc1cc2cc(C(C)N(O)C(=O)CCCC(=O)OC)ccc2o1 (configuration not stated) |  | 150 nM | 37.3%
COc1cc(-c2cc3cc(C(C)N(O)C(C)=O)ccc3o2)cc(OC)c1OC (configuration not stated) |  | 310 nM | 42.1%
CC(c1ccc2oc(-c3ccccc3)cc2c1)N(O)C(=O)CO (configuration not stated) | 27.5 mg/kg | 700 nM | 
CC(=O)OCC(=O)N(O)C(C)c1ccc2oc(-c3ccccc3)cc2c1 (configuration not stated) |  | 160 nM | 18.9%
COc1ccc(C(=O)N(O)C(C)c2ccc3oc(-c4ccccc4)cc3c2)cc1OC (configuration not stated) |  | 200 nM | 
CC(c1cc2ccccc2s1)N(O)C(N)=O (configuration not stated) | 2.71 mg/kg |  | 
CCCCCCCCCCc1cc2cc(C(C)N(O)C(C)=O)ccc2o1 (configuration not stated) |  | 410 nM | 19.5%
